Assay results: the M2OR odorant receptor database

What follows are compounds tested against T1, UniProt Q9WVN5. Conditions: stereoisomer not certain.
T1 sequence (whole entry): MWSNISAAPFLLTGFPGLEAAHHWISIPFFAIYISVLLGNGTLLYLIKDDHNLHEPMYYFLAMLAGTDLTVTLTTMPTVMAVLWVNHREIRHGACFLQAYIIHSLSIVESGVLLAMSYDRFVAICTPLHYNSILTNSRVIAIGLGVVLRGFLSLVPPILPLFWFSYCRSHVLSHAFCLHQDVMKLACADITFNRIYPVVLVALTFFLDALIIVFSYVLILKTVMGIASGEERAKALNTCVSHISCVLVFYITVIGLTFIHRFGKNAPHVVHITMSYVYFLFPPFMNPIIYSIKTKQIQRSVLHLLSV
How it was run: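 Values were gathered from published papers (main text and supplementary material), with extra details requested from the original authors when needed, and checked for typos and inconsistencies. Each receptor–molecule pair is called responsive (active) if the original authors judged the measured signal statistically different from baseline, and non-responsive (inactive) otherwise. Assay methods varied by source, often transient mammalian cell-line luciferase assays. Recorded details include cell line, G-protein, co-transfected protein and tags.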

Odorant receptor agonist call, inactive:
C=C(C)C1CCC(C)C(=O)C1 (stereo not drawn)
CCCCCOC(=O)CCCCC
CCCCCCC(C)=O
CCCCCCCCCS
CCCC(=O)C(C)=O
CCCCOC(=O)C(C)OC(=O)CCC (stereo not drawn)
CCCCC(=O)CC
CCCCCCCC(C)=O
O=c1ccc2ccccc2o1
CCCCCCCC(=O)[O-].[H+]
CCCCCC1=C(C)CCC1=O
CCCC(C)=O
CCCCOC=O
CC(=O)OCc1ccccc1
CC(=O)Oc1ccccc1
CCCCCCOC(C)=O
CC(C)=CCCC(C)CCO (stereo not drawn)
CC12CCC(CC1=O)C2(C)C (stereo not drawn)
CCC(C(=O)O)c1ccccc1 (stereo not drawn)
CCC(=O)O
CCCCCO
O=C1CCOc2ccccc21

Odorant receptor agonist call, active:
CCCCCCC(=O)[O-].[H+]
